Assay results reported in ChEMBL document CHEMBL2424600, “Synthetic polyamines activating autophagy: effects on cancer cell death” (Eur J Med Chem, 2013).
Calls of active or inactive are those of the source. The rule behind the calls is not given here.

Key:
HeLa [1] = assay: Cytotoxicity against human HeLa cells assessed as cell survival after 24 hrs by trypan blue exclusion assay; assay type: functional, cell-based
How it was run: (§1)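 Cells exposed 24 h to increasing concentrations (DMSO vehicle, 0.1% of medium; controls got DMSO) at 37 °C, 5% CO2. Viability by trypan blue exclusion, triplicate samples, at least 10 fields counted each; survival as % of viable cells vs control. IC50 read from dose–response curve as concentration giving 50% survival.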

[2] = Cytotoxicity against human C-28/I2 cells assessed as cell survival after 24 hrs by trypan blue exclusion assay; assay type: cell-based; settings: C28/I2, 24 h; how it was run: as §1
Thymocyte = assay: Cytotoxicity against rat thymocytes assessed as cell survival after 24 hrs by trypan blue exclusion assay; assay type: cell-based; how it was run: as §1
HeLa [3] = assay: Induction of autophagy in human HeLa cells assessed as acidic vesicles accumulation at 20 uM after 3 hrs by acridine orange staining-based immunofluorescence microscopic analysis; assay type: functional, cell-based
How it was run: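 HeLa incubated 3 h with 20 µM compound; acidic vesicle accumulation scored after acridine orange staining. Triplicate means ± S.E.M.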

HeLa [4] = assay: Induction of apoptosis in human HeLa cells assessed as increase in caspase 3/7 activity at 25 uM after 24 hrs by DEVD-based fluorometric analysis; assay type: functional, cell-based
How it was run: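 HeLa treated 24 h with 25 µM DENSPM (positive control) or the indicated concentrations of compound; DEVDase (caspase 3/7) activity measured. Means ± S.E.M. of three replicates vs control.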

HeLa [5] = assay: Induction of autophagy in human HeLa cells assessed as conversion of LC3-1 protein to LC3-2 protein at 25 uM after 24 hrs by Western blot analysis; assay type: functional, cell-based
How it was run: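 HeLa incubated 24 h with DENSPM (25 µM) or spermidine (8 mM); LC3-I/LC3-II processing by Western blot of 50 µg protein with monoclonal anti-LC3 antibody.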

HeLa [6] = assay: Cytotoxicity against human HeLa cells assessed as decrease in cell survival at 25 uM after 24 hrs by trypan blue exclusion assay relative to control; assay type: functional; settings: read-out: Survival
How it was run: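 HeLa cells grown in EMEM with 10% FBS, 1% glutamine, 1% nonessential amino acids, 1 mM pyruvate and antibiotics at 37 °C in 5% CO2. Compound added from DMSO stock (DMSO 0.1% of volume; controls got DMSO only) and exposed 24 h. Viability read by trypan blue exclusion in triplicate samples, at least 10 fields counted. Survival given as % viable cells versus control.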

| SMILES | IC50 (HeLa [1]) | IC50 [2] | IC50 (Thymocyte) | Activity (HeLa [3]) | Activity (HeLa [4]) | Activity (HeLa [5]) | viability at 25 µM (HeLa [6]) |
| --- | --- | --- | --- | --- | --- | --- | --- |
| COc1ccccc1CNCCCCCCNCCCCCCCCNCCCCCCNCc1ccccc1OC [METHOCTRAMINE] | > 100 µM | > 100 µM | > 100 µM |  |  |  |  |
| COc1ccccc1CNCCCCCCNCCCCCCCCCCCCNCCCCCCNCc1ccccc1OC | 21 µM | 77 µM | > 100 µM | Active |  |  |  |
| CCNCCCNCCCNCCCNCC [BIS(ETHYL)NORSPERMINE] |  |  |  |  | Active | inactive | 50% |
